In ChEMBL document CHEMBL1275391, “Design, synthesis, and preclinical evaluation of new 5,6- (or 6,7-) disubstituted-2-(fluorophenyl)quinolin-4-one derivatives as potent antitumor agents” (J Med Chem, 2010):

Assays:
CCRF-CEM = experiment: Growth inhibition of human CCRF-CEM cells; type: functional
HL-60(TB) = experiment: Growth inhibition of human HL-60(TB) cells; type: functional
K562 = experiment: Growth inhibition of human K562 cells; type: functional
MOLT-4 = experiment: Growth inhibition of human MOLT4 cells; type: functional
SR = experiment: Growth inhibition of human SR cells; type: functional
EKVX = experiment: Growth inhibition of human EKVX cells; type: functional
HOP-62 = experiment: Growth inhibition of human HOP62 cells; type: functional
HOP-92 = experiment: Growth inhibition of human HOP92 cells; type: functional
NCI-H226 = experiment: Growth inhibition of human NCI-H226 cells; type: functional
HCC 2998 = experiment: Growth inhibition of human HCC2998 cells; type: functional
HCT-15 = experiment: Growth inhibition of human HCT15 cells; type: functional
HT-29 = experiment: Growth inhibition of human HT-29 cells; type: functional
KM12 = experiment: Growth inhibition of human KM12 cells; type: functional
SF-268 = experiment: Growth inhibition of human SF268 cells; type: functional
SF-295 = experiment: Growth inhibition of human SF295 cells; type: functional
SF-539 = experiment: Growth inhibition of human SF539 cells; type: functional
SNB-19 = experiment: Growth inhibition of human SNB19 cells; type: functional
SNB-75 = experiment: Growth inhibition of human SNB75 cells; type: functional
U-251 = experiment: Growth inhibition of human U251 cells; type: functional
M14 = experiment: Growth inhibition of human M14 cells; type: functional
SK-MEL-2 = experiment: Growth inhibition of human SK-MEL-2 cells; type: functional
SK-MEL-5 = experiment: Growth inhibition of human SK-MEL-5 cells; type: functional
UACC-257 = experiment: Growth inhibition of human UACC257 cells; type: functional
UACC-62 = experiment: Growth inhibition of human UACC62 cells; type: functional
IGROV-1 = experiment: Growth inhibition of human IGROV1 cells; type: functional
OVCAR-4 = experiment: Growth inhibition of human OVCAR4 cells; type: functional
NCI/ADR-RES = experiment: Growth inhibition of human NCI/ADR-RES cells; type: functional
SK-OV-3 = experiment: Growth inhibition of human SKOV3 cells; type: functional
786-0 = experiment: Growth inhibition of human 786-0 cells; type: functional
A498 = experiment: Growth inhibition of human A498 cells; type: functional
TK-10 = experiment: Growth inhibition of human TK10 cells; type: functional
PC-3 = experiment: Growth inhibition of human PC3 cells; type: functional
DU-145 = experiment: Growth inhibition of human DU145 cells; type: functional
MCF7 = experiment: Growth inhibition of human MCF7 cells; type: functional
BT-549 = experiment: Growth inhibition of human BT549 cells; type: functional
HL-60 = experiment: Cytotoxicity against human HL60 cells after 48 hrs by MTT assay; type: functional, cell-based; details: HL-60, 48 h
In short: (§1)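 Cells exposed to a range of compound concentrations for 48 h, washed once with PBS, then incubated with MTT for 2 h. Formazan dissolved in DMSO and absorbance read at 570 nm. IC50 taken as the concentration giving 50% inhibition of proliferation.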

HCT-116 = experiment: Cytotoxicity against human HCT116 cells after 48 hrs by MTT assay; type: functional, cell-based; details: HCT-116, 48 h; in short: as §1
[1] = Cytotoxicity against human Hep3B cells after 48 hrs by MTT assay; type: functional, cell-based, Hep 3B2; in short: as §1
NCI-H460 = experiment: Cytotoxicity against human H460 cells after 48 hrs by MTT assay; type: functional, cell-based; details: NCI-H460, 48 h; in short: as §1
[2] = target: Insulin-like growth factor 1 receptor (Homo sapiens) (UniProt P08069); experiment: Inhibition of tyrosine phosphorylation of IGF1R in human Hep3B cells assessed as decrease of phosphorylated IGF1R level after 12 hrs by Western blotting; type: cell-based; details: Hep 3B2
In short: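 Hep3B cells were exposed to a range of concentrations for 12 h at 37 C, with DMSO as vehicle control. They were lysed in Tris-HCl pH 7.9 buffer containing Triton X-100, SDS, NaF, orthovanadate and protease inhibitors, then centrifuged. Lysates were immunoblotted with anti-pY1135/1136-IGF-1R, and IGF-1R β-subunit served as loading control.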

[3] = target: Tyrosine-protein kinase Yes (Homo sapiens) (UniProt P07947); experiment: Inhibition of human YES1 at 10 uM
[4] = read-out: pLC50 (the source's name) (converted)

Chain of Insulin-like growth factor 1 receptor (Homo sapiens) (P08069 31-736 limits assumed): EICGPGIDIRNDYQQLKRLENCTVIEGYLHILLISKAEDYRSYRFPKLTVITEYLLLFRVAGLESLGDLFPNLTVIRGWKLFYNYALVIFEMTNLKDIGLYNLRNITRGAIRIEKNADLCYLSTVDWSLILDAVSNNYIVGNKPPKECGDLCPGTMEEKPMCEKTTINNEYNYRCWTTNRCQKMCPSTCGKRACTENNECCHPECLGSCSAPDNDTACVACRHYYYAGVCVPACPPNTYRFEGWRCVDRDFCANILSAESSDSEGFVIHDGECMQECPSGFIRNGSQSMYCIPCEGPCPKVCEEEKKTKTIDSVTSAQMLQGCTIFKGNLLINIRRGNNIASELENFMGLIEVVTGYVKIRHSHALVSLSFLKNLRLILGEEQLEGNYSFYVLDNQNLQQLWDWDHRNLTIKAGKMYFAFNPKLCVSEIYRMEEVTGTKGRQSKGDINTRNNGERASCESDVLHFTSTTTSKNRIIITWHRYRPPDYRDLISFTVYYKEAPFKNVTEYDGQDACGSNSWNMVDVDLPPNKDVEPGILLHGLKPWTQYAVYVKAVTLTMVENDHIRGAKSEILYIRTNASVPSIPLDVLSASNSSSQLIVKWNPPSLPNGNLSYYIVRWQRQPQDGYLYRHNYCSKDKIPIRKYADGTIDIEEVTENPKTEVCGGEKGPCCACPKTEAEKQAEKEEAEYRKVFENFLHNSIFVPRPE
Chain of Insulin-like growth factor 1 receptor (Homo sapiens) (P08069 741-1367 limits assumed): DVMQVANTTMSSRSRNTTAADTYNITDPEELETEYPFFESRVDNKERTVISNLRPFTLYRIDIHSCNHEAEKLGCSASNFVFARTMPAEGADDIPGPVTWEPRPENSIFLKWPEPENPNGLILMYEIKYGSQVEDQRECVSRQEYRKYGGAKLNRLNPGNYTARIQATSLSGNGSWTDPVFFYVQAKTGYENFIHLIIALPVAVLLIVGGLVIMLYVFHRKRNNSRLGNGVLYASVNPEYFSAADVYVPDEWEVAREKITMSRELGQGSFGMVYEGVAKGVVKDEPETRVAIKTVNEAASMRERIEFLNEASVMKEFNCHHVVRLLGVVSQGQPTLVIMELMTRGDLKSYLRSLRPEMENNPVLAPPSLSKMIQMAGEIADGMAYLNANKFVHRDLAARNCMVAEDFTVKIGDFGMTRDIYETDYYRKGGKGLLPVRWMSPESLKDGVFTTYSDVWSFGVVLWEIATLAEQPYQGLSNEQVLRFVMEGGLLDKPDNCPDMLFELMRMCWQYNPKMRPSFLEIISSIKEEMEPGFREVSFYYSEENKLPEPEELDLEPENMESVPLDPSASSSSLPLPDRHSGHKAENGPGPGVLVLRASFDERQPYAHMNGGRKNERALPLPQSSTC
Chain of Tyrosine-protein kinase Yes (Homo sapiens) (P07947 2-543 limits assumed): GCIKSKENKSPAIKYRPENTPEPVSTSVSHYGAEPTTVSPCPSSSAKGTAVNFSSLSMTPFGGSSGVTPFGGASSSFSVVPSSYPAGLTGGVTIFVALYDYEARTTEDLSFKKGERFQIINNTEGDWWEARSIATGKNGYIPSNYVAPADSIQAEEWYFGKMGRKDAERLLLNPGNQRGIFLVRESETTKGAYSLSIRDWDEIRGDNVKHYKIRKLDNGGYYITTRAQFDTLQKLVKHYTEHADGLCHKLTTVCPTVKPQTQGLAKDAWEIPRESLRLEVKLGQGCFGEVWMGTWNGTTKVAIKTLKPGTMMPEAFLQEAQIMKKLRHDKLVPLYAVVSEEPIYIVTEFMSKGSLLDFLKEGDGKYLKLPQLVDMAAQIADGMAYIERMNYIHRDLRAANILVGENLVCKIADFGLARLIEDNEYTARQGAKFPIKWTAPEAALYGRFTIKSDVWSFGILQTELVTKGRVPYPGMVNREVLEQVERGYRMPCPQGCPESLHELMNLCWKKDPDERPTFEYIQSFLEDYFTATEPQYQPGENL

`COc1ccc2[nH]c(-c3cccc(F)c3)cc(=O)c2c1O` showed a GI50 (CCRF-CEM) of 0.0347 µM, a CC50 (CCRF-CEM; [4]) greater than 100 µM and a TGI (CCRF-CEM; read-out: pTGI) greater than 100 µM. For the same molecule, the GI50 (HL-60(TB)) was 0.0224 µM, the CC50 (HL-60(TB); [4]) was greater than 100 µM and the TGI (HL-60(TB); read-out: pTGI (converted)) was 0.0631 µM. For the same molecule, the GI50 (K562) was 0.024 µM, the CC50 (K562; [4]) was greater than 100 µM and the TGI (K562; read-out: pTGI (converted)) was 0.204 µM. It also gave a GI50 (MOLT-4) of 0.0479 µM, a CC50 (MOLT-4; [4]) greater than 100 µM and a TGI (MOLT-4; read-out: pTGI (converted)) of 19.1 µM. The GI50 (SR) was 0.012 µM, the CC50 (SR; [4]) was greater than 100 µM and the TGI (SR; read-out: pTGI (converted)) was 0.0676 µM. It also gave a GI50 (EKVX) of 0.0457 µM, a CC50 (EKVX; [4]) greater than 100 µM and a TGI (EKVX; read-out: pTGI) greater than 100 µM. The GI50 (HOP-62) was 0.0501 µM, the CC50 (HOP-62; [4]) was 42.7 µM and the TGI (HOP-62; read-out: pTGI (converted)) was 14.5 µM. For the same molecule, the GI50 (HOP-92) was 4.9 µM, the CC50 (HOP-92; [4]) was greater than 100 µM and the TGI (HOP-92; read-out: pTGI (converted)) was 36.3 µM. The GI50 (NCI-H226) was 1.82 µM, the CC50 (NCI-H226; [4]) was greater than 100 µM and the TGI (NCI-H226; read-out: pTGI (converted)) was 31.6 µM. The GI50 (HCC 2998) was 0.0324 µM, the CC50 (HCC 2998; [4]) was 16.2 µM and the TGI (HCC 2998; read-out: pTGI (converted)) was 0.0661 µM. For the same molecule, the GI50 (HCT-15) was 0.0355 µM, the CC50 (HCT-15; [4]) was greater than 100 µM and the TGI (HCT-15; read-out: pTGI (converted)) was 14.8 µM. It also gave a GI50 (HT-29) of 0.0288 µM, a CC50 (HT-29; [4]) of 15.5 µM and a TGI (HT-29; read-out: pTGI (converted)) of 0.0759 µM. The GI50 (KM12) was 0.0275 µM, the CC50 (KM12; [4]) was 5.5 µM and the TGI (KM12; read-out: pTGI (converted)) was 0.151 µM. It also gave a GI50 (SF-268) of 0.0617 µM, a CC50 (SF-268; [4]) of 89.1 µM and a TGI (SF-268; read-out: pTGI (converted)) of 15.5 µM. It also gave a GI50 (SF-295) of 0.0257 µM, a CC50 (SF-295; [4]) of 53.7 µM and a TGI (SF-295; read-out: pTGI (converted)) of 10.5 µM. The GI50 (SF-539) was 0.0263 µM, the CC50 (SF-539; [4]) was 18.6 µM and the TGI (SF-539; read-out: pTGI (converted)) was 0.0977 µM. The GI50 (SNB-19) was 0.0288 µM, the CC50 (SNB-19; [4]) was greater than 100 µM and the TGI (SNB-19; read-out: pTGI (converted)) was 0.437 µM. For the same molecule, the GI50 (SNB-75) was 0.0151 µM, the CC50 (SNB-75; [4]) was 44.7 µM and the TGI (SNB-75; read-out: pTGI (converted)) was 0.0589 µM. For the same molecule, the GI50 (U-251) was 0.0427 µM, the CC50 (U-251; [4]) was 55 µM and the TGI (U-251; read-out: pTGI (converted)) was 14.5 µM. It also gave a GI50 (M14) of 0.0191 µM, a CC50 (M14; [4]) of 70.8 µM and a GI50 (SK-MEL-2) of 0.0724 µM. It also gave a CC50 (SK-MEL-2; [4]) of 77.6 µM, a TGI (SK-MEL-2; read-out: pTGI (converted)) of 15.8 µM and a GI50 (SK-MEL-5) of 0.0295 µM. For the same molecule, the CC50 (SK-MEL-5; [4]) was 18.2 µM, the TGI (SK-MEL-5; read-out: pTGI (converted)) was 0.2 µM and the GI50 (UACC-257) was 0.0339 µM. It also gave a CC50 (UACC-257; [4]) greater than 100 µM, a TGI (UACC-257; read-out: pTGI) greater than 100 µM and a GI50 (UACC-62) of 0.0309 µM. The CC50 (UACC-62; [4]) was 93.3 µM, the TGI (UACC-62; read-out: pTGI (converted)) was 20 µM and the GI50 (IGROV-1) was 0.0269 µM. It also gave a TGI (IGROV-1; read-out: pTGI (converted)) of 0.0933 µM, a GI50 (OVCAR-4) of 0.0437 µM and a CC50 (OVCAR-4; [4]) greater than 100 µM. It also gave a TGI (OVCAR-4; read-out: pTGI (converted)) of 9.12 µM, a GI50 (NCI/ADR-RES) of 0.0209 µM and a CC50 (NCI/ADR-RES; [4]) of 40.7 µM. The TGI (NCI/ADR-RES; read-out: pTGI (converted)) was 0.0537 µM, the GI50 (SK-OV-3) was 0.0355 µM and the CC50 (SK-OV-3; [4]) was 37.2 µM. It also gave a TGI (SK-OV-3; read-out: pTGI (converted)) of 10.7 µM, a GI50 (786-0) of 0.0501 µM and a CC50 (786-0; [4]) of 89.1 µM. For the same molecule, the TGI (786-0; read-out: pTGI (converted)) was 16.2 µM, the GI50 (A498) was 0.0246 µM and the CC50 (A498; [4]) was 41.7 µM. It also gave a TGI (A498; read-out: pTGI (converted)) of 0.209 µM, a GI50 (TK-10) of 1.78 µM and a CC50 (TK-10; [4]) greater than 100 µM. The TGI (TK-10; read-out: pTGI (converted)) was 67.6 µM, the GI50 (PC-3) was 0.0324 µM and the CC50 (PC-3; [4]) was 70.8 µM. For the same molecule, the TGI (PC-3; read-out: pTGI (converted)) was 15.5 µM, the GI50 (DU-145) was 0.0209 µM and the CC50 (DU-145; [4]) was 33.9 µM. For the same molecule, the TGI (DU-145; read-out: pTGI (converted)) was 0.0525 µM, the GI50 (MCF7) was 0.0302 µM and the CC50 (MCF7; [4]) was greater than 100 µM. It also gave a TGI (MCF7; read-out: pTGI) greater than 100 µM, a GI50 (BT-549) of 0.145 µM and a CC50 (BT-549; [4]) greater than 100 µM. For the same molecule, the TGI (BT-549; read-out: pTGI (converted)) was 26.9 µM, the IC50 (HL-60) was 0.03 µM and the IC50 (HCT-116) was 0.07 µM. For the same molecule, the IC50 [1] was 0.07 µM, the IC50 (NCI-H460) was 0.08 µM and the inhibition [2] was “Dose-dependent effect”. It also gave an inhibition [3] of 68%.
